Drawing on ChEMBL document CHEMBL1143066, “Characterization and optimization of selective, nonpeptidic inhibitors of cathepsin S with an unprecedented binding mode” (J Med Chem, 2007), this text covers kcat/Km for one protein.

Type in all cases: functional
Substrate in series [1]: CCCCc1ccc(-c2ccccc2OCC(=O)Nc2ccc3c(C)c(CC(=O)O)c(=O)oc3c2)c(F)c1F
In words: (§1) Activity of cathepsin S assessed as substrate cleavage efficiency. The procedure, abridged:
(§2)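 Cathepsin S at 37 °C in pH 6.1 100 mM sodium phosphate, 100 mM NaCl, 1 mM DTT, 1 mM EDTA, 0.001% Tween-20. AMCA substrate added from DMSO at ≥6-fold below its K_M. Run in duplicate with and without enzyme. Fluorescence (ex 370/em 455 nm) read over up to 15 min. Slope gave V_max/K_M; k_cat/K_M used AMCA calibration and E-64c-titrated enzyme concentration.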

Substrate in series [2]: CCCc1ccc(-c2ccccc2OCC(=O)Nc2ccc3c(C)c(CC(=O)O)c(=O)oc3c2)c(F)c1F
Described as §1. In a few lines: as §2

Substrate in series [3]: CCc1ccc(-c2ccccc2OCC(=O)Nc2ccc3c(C)c(CC(=O)O)c(=O)oc3c2)c(F)c1F
The series is described as §1. The procedure, abridged: as §2

Substrate in series [4]: COc1ccc(-c2ccccc2OCC(=O)Nc2ccc3c(C)c(CC(=O)O)c(=O)oc3c2)c(F)c1F
The series is described as §1. The procedure, abridged:
as §2

Substrate in series [5]: Cc1c(CC(=O)O)c(=O)oc2cc(NC(=O)COc3ccccc3-c3ccc(CC(C)C)c(F)c3F)ccc12
Described as §1. In a few lines:
as §2

Substrate in series [6]: Cc1c(CC(=O)O)c(=O)oc2cc(NC(=O)COc3ccccc3-c3ccc(CC4CCCCC4)c(F)c3F)ccc12
Described as §1. In a few lines:
as §2

Substrate in series [7]: Cc1c(CC(=O)O)c(=O)oc2cc(NC(=O)COc3ccccc3-c3ccc(F)c(F)c3F)ccc12
The series is described as §1. In a few lines:
as §2

B1: Cathepsin S (Homo sapiens), P25774 (protein)
chain: MKRLVCVLLVCSSAVAQLHKDPTLDHHWHLWKKTYGKQYKEKNEEAVRRLIWEKNLKFVMLHNLEHSMGMHSYDLGMNHLGDMTSEEVMSLMSSLRVPSQWQRNITYKSNPNRILPDSVDWREKGCVTEVKYQGSCGACWAFSAVGALEAQLKLKTGKLVSLSAQNLVDCSTEKYGNKGCNGGFMTTAFQYIIDNKGIDSDASYPYKAMDQKCQYDSKYRAATCSKYTELPYGREDVLKEAVANKGPVSVGVDARHPSFFLYRSGVYYEPSCTQNVNHGVLVVGYGDLNGKEYWLVKNSWGHNFGEEGYIRMARNKGNHCGIASFPSYPEI
For B1, the kcat/Km (commonly the turnover number divided by the Michaelis constant) in series [1] is 85000 M⁻¹ s⁻¹; in series [2], 145000 M⁻¹ s⁻¹; in series [3], 25900 M⁻¹ s⁻¹; in series [4], 2700 M⁻¹ s⁻¹; in series [5] it was 288000 M⁻¹ s⁻¹; in series [6], 15700 M⁻¹ s⁻¹. The catalytic efficiency (kcat/Km) in series [7] stood at 27000 M⁻¹ s⁻¹.
